Laboratory results as given in ChEMBL document CHEMBL3244174, “Synthesis and biological activity of some new furan quaternary salts” (J Med Chem, 1977).
Activity calls are given as the source filed them. The calls are words filed in the database; no cut-off is given here.

How the values were obtained:
Candida albicans = assay: Antifungal activity against Candida albicans SKF 2270 assessed as growth inhibition by agar dilution method; format: functional
Cryptococcus neoformans = assay: Antifungal activity against Cryptococcus neoformans 103 assessed as growth inhibition by agar dilution method; format: functional
[1] = system: Trichophyton mentagrophytes; assay: Antifungal activity against Trichophyton mentagrophytes A-280 USPHS assessed as growth inhibition by agar dilution method; format: functional
Trichophyton rubrum = assay: Antifungal activity against Trichophyton rubrum 252 CSTM assessed as growth inhibition by agar dilution method; format: functional
Microsporum canis = assay: Antifungal activity against Microsporum canis VM-200 USPHS assessed as growth inhibition by agar dilution method; format: functional
Nannizzia gypsea = assay: Antifungal activity against Microsporum gypseum 153 CSTM assessed as growth inhibition by agar dilution method; format: functional
Histoplasma capsulatum = assay: Antifungal activity against Histoplasma capsulatum RNSH Hi-70 1/2 assessed as growth inhibition by agar dilution method; format: functional
[2] = system: Nippostrongylus brasiliensis; assay: Anthelmintic activity against larvae stage of Nippostrongylus brasiliensis infected in rat assessed as decrease in worm load at 250 mg/kg, po administered on day 8 post infection; format: functional, organism-based; set-up: dose 250 mg/kg
Outline: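 Young male rats (25–30 g, University of Freiburg strain), 3 per compound, infected with 500 infective larvae; single 250 mg/kg oral dose on day 8. Worm loads of treated and control groups compared; 90% deparasitization taken as active. Whitlock–Bliss technique as modified by Steward.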

Rodentolepis nana = assay: Anthelmintic activity against viable ova stage of Hymenolepis nana infected in rat assessed as decrease in intestinal worm load at 250 mg/kg, po measured on day 3; format: functional, organism-based; set-up: dose 250 mg/kg
Outline: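 Young male rats (25–30 g, University of Freiburg strain) infected with 200 viable ova, then given a single 250 mg/kg oral dose. Worms from each rat's small intestine collected and scored on day 3. A mean score of 0–10% of control taken as active.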

[3] = Acute toxicity in ip dosed mouse; format: organism-based; conditions: in vivo
Outline: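 Mice dosed intraperitoneally; LD50 determined.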

Staphylococcus aureus = assay: Antibacterial activity against Staphylococcus aureus ATCC 6538 assessed as growth inhibition after 24 hrs by dilution tube method; format: functional; conditions: ATCC 6538, 24 h
Outline: (§1)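 Broth tube dilution in Tryptone Soya Broth, duplicate tubes at each concentration. MIC (μg/ml) was the highest dilution preventing visible growth. Nitrofurantoin run under the same conditions.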

Enterococcus faecalis = assay: Antibacterial activity against Streptococcus faecalis ATCC 10541 assessed as growth inhibition after 24 hrs by dilution tube method; format: functional; conditions: ATCC 10541, 24 h; outline: as §1
Pseudomonas aeruginosa = assay: Antibacterial activity against Pseudomonas aeruginosa ATCC 10145 assessed as growth inhibition after 24 hrs by dilution tube method; format: functional; conditions: ATCC 10145, 24 h; outline: as §1
Klebsiella pneumoniae = assay: Antibacterial activity against Klebsiella pneumoniae ATCC 10031 assessed as growth inhibition after 24 hrs by dilution tube method; format: functional; conditions: ATCC 10031, 24 h; outline: as §1
Salmonella typhi = assay: Antibacterial activity against Salmonella typhi 115 assessed as growth inhibition after 24 hrs by dilution tube method; format: functional, Salmonella enterica subsp. enterica serovar Typhi; conditions: Salmonella enterica, 115, 24 h
Outline: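 Dilution tube method in Tryptone Soya Broth; MIC (μg/ml) taken as highest dilution preventing visible growth; duplicates at every concentration; nitrofurantoin reference run under same conditions.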

[4] = system: Agrobacterium tumefaciens; assay: Antibacterial activity against Agrobacterium tumefaciens NRRL B-36 assessed as growth inhibition after 24 hrs by dilution tube method; format: functional; conditions: NRRL B-36, 24 h; outline: as §1
Escherichia coli = assay: Antibacterial activity against Escherichia coli 114 assessed as growth inhibition after 24 hrs by dilution tube method; format: functional; conditions: Escherichia coli, 114, 24 h; outline: as §1
[5] = system: Mycobacterium tuberculosis; assay: Antibacterial activity against Mycobacterium tuberculosis H37Rv assessed as growth inhibition by serial dilution method; format: functional
Outline: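 M. tuberculosis H37Rv maintained on Lowenstein–Jensen medium; tested in Youman's medium by serial dilution.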

| SMILES | MIC (Candida albicans) [µg/mL] | MIC (Cryptococcus neoformans) [µg/mL] | MIC [1] [µg/mL] | MIC (Trichophyton rubrum) [µg/mL] | MIC (Microsporum canis) [µg/mL] | MIC (Nannizzia gypsea) [µg/mL] | MIC (Histoplasma capsulatum) [µg/mL] | Activity [2] | Activity (Rodentolepis nana) | LD50 [3] [mg/kg] | MIC (Staphylococcus aureus) [µg/mL] | MIC (Enterococcus faecalis) [µg/mL] | MIC (Pseudomonas aeruginosa) [µg/mL] | MIC (Klebsiella pneumoniae) [µg/mL] | MIC (Salmonella typhi) [µg/mL] | MIC [4] [µg/mL] | MIC (Escherichia coli) [µg/mL] | MIC [5] [µg/mL] |
| --- | --- | --- | --- | --- | --- | --- | --- | --- | --- | --- | --- | --- | --- | --- | --- | --- | --- | --- |
| Cc1cc(OCCCC[N+](C)(C)Cc2ccc(Br)o2)c(C(C)C)cc1Cl.[Br-] | 50 | 25 | 50 | > 200 | 75 | 50 | > 200 | inactive | inactive | 25 | 2.5 | 7.5 | 2.5 | 2.5 | > 200 | 25 | > 200 | 7.5 |
| Cc1cc(OCCCC[N+](C)(C)Cc2ccc([N+](=O)[O-])o2)c(C(C)C)cc1Cl.[Br-] | > 200 | 25 | > 200 | > 200 | > 200 | > 200 | > 200 | inactive | inactive | 75 | 7.5 | 25 | 1.5 | 5 | > 200 | 25 | > 200 | 10 |
| C[N+](C)(CCCCOc1c(Br)cc(Br)cc1Br)Cc1ccc(Br)o1.[Br-] | > 200 | 25 | > 200 | > 200 | > 200 | > 200 | 50 | inactive | inactive | 37.5 | 5 | 25 | 5 | 7.5 | 100 | 50 | > 200 | 50 |
